Source: ChEMBL document CHEMBL1165965, “Synthesis and structure-activity relationships of 1,2,3,4-tetrahydropyrido[2,3-b]pyrazines as potent and selective inhibitors of the anaplastic lymphoma kinase” (Bioorg Med Chem, 2010)

Target: ALK tyrosine kinase receptor (Homo sapiens, UniProt Q9UM73)
Experiment: Inhibition of ALK by time-resolved fluorescence assay
In short: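 Baculovirus-expressed ALK (30 ng/ml) on plates coated with GST–PLC-gamma substrate in TBS. Reaction ran 15 min at 37 °C. Europium-labeled anti-phosphotyrosine antibody was added for 1 h at 37 °C, then enhancement solution for 30 min, and TRF was read. IC50 came from a variable-slope sigmoidal fit of % inhibition vs log concentration.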

Sequence of ALK tyrosine kinase receptor (Q9UM73 whole entry): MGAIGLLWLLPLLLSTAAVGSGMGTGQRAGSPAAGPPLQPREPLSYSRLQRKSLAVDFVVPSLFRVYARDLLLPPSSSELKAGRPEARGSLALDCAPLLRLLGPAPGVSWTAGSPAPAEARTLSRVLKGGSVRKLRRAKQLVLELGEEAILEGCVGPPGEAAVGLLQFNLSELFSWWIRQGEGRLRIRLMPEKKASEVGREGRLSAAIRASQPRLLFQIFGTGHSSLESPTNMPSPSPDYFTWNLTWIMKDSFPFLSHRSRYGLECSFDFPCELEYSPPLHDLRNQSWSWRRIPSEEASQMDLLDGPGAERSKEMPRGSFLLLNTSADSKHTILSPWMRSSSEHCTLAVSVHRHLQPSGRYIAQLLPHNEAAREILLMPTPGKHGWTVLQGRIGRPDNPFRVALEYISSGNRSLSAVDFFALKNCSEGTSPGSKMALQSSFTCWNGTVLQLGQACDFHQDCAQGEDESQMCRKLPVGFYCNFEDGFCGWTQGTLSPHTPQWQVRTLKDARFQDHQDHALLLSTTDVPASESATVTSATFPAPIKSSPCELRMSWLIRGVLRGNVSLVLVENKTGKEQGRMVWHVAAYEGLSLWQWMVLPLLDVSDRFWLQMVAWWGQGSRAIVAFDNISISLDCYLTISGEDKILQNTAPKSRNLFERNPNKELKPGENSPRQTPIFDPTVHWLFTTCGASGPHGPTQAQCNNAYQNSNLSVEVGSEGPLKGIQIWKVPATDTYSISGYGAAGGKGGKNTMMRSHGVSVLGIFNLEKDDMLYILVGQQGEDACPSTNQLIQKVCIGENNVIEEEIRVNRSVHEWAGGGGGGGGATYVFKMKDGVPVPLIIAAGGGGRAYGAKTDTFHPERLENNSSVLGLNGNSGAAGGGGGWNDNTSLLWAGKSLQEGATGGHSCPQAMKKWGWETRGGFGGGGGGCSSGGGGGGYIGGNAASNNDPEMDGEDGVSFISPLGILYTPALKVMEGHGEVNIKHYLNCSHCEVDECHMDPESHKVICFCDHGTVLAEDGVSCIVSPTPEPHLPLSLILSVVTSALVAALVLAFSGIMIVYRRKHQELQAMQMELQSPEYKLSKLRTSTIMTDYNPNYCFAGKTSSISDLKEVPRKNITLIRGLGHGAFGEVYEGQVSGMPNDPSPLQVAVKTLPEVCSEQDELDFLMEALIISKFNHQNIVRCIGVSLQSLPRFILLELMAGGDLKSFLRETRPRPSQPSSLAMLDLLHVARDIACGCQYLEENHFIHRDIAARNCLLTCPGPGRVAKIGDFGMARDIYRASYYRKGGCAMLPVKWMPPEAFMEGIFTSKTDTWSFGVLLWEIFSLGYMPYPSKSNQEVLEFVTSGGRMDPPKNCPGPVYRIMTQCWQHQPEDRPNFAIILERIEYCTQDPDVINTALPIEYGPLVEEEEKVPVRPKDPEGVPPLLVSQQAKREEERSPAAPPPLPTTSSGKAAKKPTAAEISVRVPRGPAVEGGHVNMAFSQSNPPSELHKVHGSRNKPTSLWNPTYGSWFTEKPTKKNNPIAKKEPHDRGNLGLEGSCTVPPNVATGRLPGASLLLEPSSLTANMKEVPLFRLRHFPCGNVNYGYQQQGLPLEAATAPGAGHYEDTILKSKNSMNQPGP

Structure (SMILES)	IC50 [µM]
CN1CCN(c2ccc(-c3cnc4c(c3)N(S(=O)(=O)c3cc(F)ccc3F)CCN4)cn2)CC1	0.465
CCOC(=O)c1ccc(-c2cnc3c(c2)N(Cc2cc(Cl)ccc2C(F)(F)F)CCN3)cc1	> 3
O=C1CNc2ncc(-c3ccc(C(=O)N4CCC[C@H]4CN4CCCC4)cc3)cc2N1Cc1c(Cl)cccc1Cl	0.278
O=C1CNc2ncc(-c3ccc(C(=O)N4CCC[C@H]4CN4CCCC4)cc3)cc2N1Cc1ccccc1	> 10
CN1CCN(c2ccc(-c3cnc4c(c3)N(Cc3c(Cl)cccc3C(F)(F)F)CCN4)cn2)CC1	0.506
CN1CCN(c2ccc(-c3cnc4c(c3)C(Cc3cc(F)ccc3F)CCN4)cn2)CC1 (stereo not drawn)	1.54
CN1CCN(c2ccc(-c3cnc4c(c3)N(C(=O)Cc3cc(F)ccc3F)CCN4)cn2)CC1	> 10
O=C1CNc2ncc(-c3ccc(C(=O)N4CCC[C@H]4CN4CCCC4)cc3)cc2N1Cc1cc(F)ccc1F	0.145
CN1CCN(c2ccc(-c3cnc4c(c3)N(Cc3cc(Cl)ccc3Cl)CCN4C)cn2)CC1	> 3
O=C(c1ccc(-c2cnc3c(c2)N(Cc2c(Cl)cccc2Cl)CCN3)cc1)N1CCC[C@H]1CN1CCCC1	0.027
CN1CCN(c2ccc(-c3cnc4c(c3)C(Oc3c(F)ccc(F)c3Cl)CCN4)cn2)CC1 (stereo not drawn)	> 10
O=C(c1ccc(-c2cnc3c(c2)N(Cc2ccccc2)CCN3)cc1)N1CCC[C@H]1CN1CCCC1	0.256
O=C(c1ccc(-c2cnc3c(c2)N(Cc2cc(F)ccc2F)CCN3)cc1)N1CCC[C@H]1CN1CCCC1	0.015
